The text below walks through data of ChEMBL document CHEMBL4513216, “Probing the Open Global Health Chemical Diversity Library for Multistage-Active Starting Points for Next-Generation Antimalarials” (ACS Infect Dis, 2020).

The series can be described thus: Toxicity liver stage against HepG2, at 10uM. In kind it is cell-based. Set-up: test concentration 10 uM, cell line HepG2-A16-CD81EGFP. The following applies: human, HepG2-A16-CD81EGFP cells; read-out: INHIBITION
The method, boiled down:
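Uninfected HepG2-A16-CD81EGFP cells, 3 × 10^3 per well, 1536-well, plated on prespotted compound at 10 μM final, parasite-free screening media added to match infected plates; puromycin 10 μM positive, DMSO 0.5% negative; run in parallel with 48 h PbLuc assay at 37 °C, 5% CO2; viability by CellTiter-Glo luminescence, normalized to controls.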
Take `CCN(C(=O)c1cccc2c1OCO2)c1ccccc1`: the cytotoxicity at 10 µM came to 0.944%.

For `CCN(CC)c1nc2ccsc2c(=O)n1CCC(=O)NCc1ccco1`, the cytotoxicity at 10 µM was 9.87%.

For `CC1(C)CNC(=O)CN(C(=O)COc2ccccc2)C1`, the cytotoxicity at 10 µM stood at 1.4%.

Take `COC1CCN(C(=O)Nc2ccccc2)CC(=O)N(C)c2ccccc21` (stereo unspecified): the cytotoxicity at 10 µM worked out at 2.94%.

As for `O=C(c1nc(Cc2c[nH]c3ccccc23)no1)N1CCCCC1`, the cytotoxicity at 10 µM amounted to 6.04%.

In the case of `Cc1ccsc1C(O)CNC(=O)Cc1ccc(F)cc1` (stereo unspecified), the cytotoxicity at 10 µM was determined as 3.15%.

Consider `O=C(c1ccccc1F)N1CCN(c2ccc(-n3cccc3)nn2)CC1`, for which the cytotoxicity at 10 µM came to 53.2%.

In the case of `CCS(=O)(=O)N1CCc2nc(N3CCOCC3)nc(N(C)C)c2CC1`, the cytotoxicity at 10 µM turned out to be 21.3%.

For `CN1C(=O)CC2(CCN(S(=O)(=O)C3CC3)CC2)c2ccccc21`, the cytotoxicity at 10 µM stood at 2.04%.

`CCCS(=O)(=O)NCC1OCCc2cn(CC3CCOCC3)nc21` (stereo unspecified): the cytotoxicity at 10 µM is -5.6%.

In the case of `CC/N=c1\nc(NCC)nc2n1C(O)(Nc1cc(Cl)ccc1Cl)CS2` (stereo unspecified), the cytotoxicity at 10 µM was found to be 51.8%.

For the compound `O=C1CC(c2cccc(Cl)c2)c2snc(C(=O)O)c2N1` (stereo unspecified), the cytotoxicity at 10 µM stood at 2.91%.

For the compound `Cc1ccc2nc(C)cc(NCCNS(=O)(=O)c3cn(C)nc3C)c2c1`, the cytotoxicity at 10 µM turned out to be 8.06%.

Regarding `O=C(CCC1CCCC1)N1CCC(c2cc3ncccc3c(O)n2)CC1`, the cytotoxicity at 10 µM was -4.82%.

For the compound `Cc1nc(C2CCCN2C(=O)c2ccc(F)cc2)ncc1C(N)=O` (stereo unspecified), the cytotoxicity at 10 µM was -7.62%.

As to `Cc1noc(C)c1C(=O)N1CCCC(c2c(C)c(=O)nc3n2CCC3)C1` (stereo unspecified), the cytotoxicity at 10 µM is -21.1%.

`CN1CCC(Cc2cncc(-c3ccccc3C(=O)O)n2)C1` (stereo unspecified): the cytotoxicity at 10 µM is -7.19%.

On to `O=C(Cn1ccnc1)N1C[C@@H]2CC[C@H](Oc3ccc(Cl)cc3)[C@@H]2C1`, for which the cytotoxicity at 10 µM was -3.8%.

As for `Cc1cnccc1CN1CC[C@@](C)(O)[C@H](Oc2cccc(F)c2)C1`, the cytotoxicity at 10 µM is 1.52%.

For the compound `CCc1nnc(Nc2cccc(C3CCN(CCO)CC3)n2)s1`, the cytotoxicity at 10 µM was -6.41%.

For the compound `CC(C)CC(C#N)NC(=O)CCNC(=O)C(C)(C)C` (stereo unspecified), the cytotoxicity at 10 µM was -3.3%.

For `Cc1ccc(C(=O)NCC(C)Cn2ccnc2C)c(=O)[nH]1` (stereo unspecified), the cytotoxicity at 10 µM was -0.89%.

Take `COc1ccc(C2CCCN2C(=O)NCCCn2cccn2)cc1` (stereo unspecified): the cytotoxicity at 10 µM is 7.53%.

`Cc1cc(C)cc(C(=O)Nc2cccc(CN3CCCC3C(N)=O)c2)c1` (stereo unspecified): the cytotoxicity at 10 µM came out at 4.38%.

As for `OC(CN(Cc1ccccc1)Cc1ccccn1)c1cccs1` (stereo unspecified), the cytotoxicity at 10 µM came to 0.174%.

As to `Cc1ccc(S(=O)(=O)Nc2ccc(-n3cccc3C(=O)O)c(C)c2)cc1`, the cytotoxicity at 10 µM is -3.94%.

Turning to `CC(C)(C)n1nc(C2CC2)cc1C(=O)NC1CCN(CC(N)=O)CC1`, the cytotoxicity at 10 µM was -2.06%.

Consider `CCS(=O)(=O)c1ccc2c(c1)OCCCO2`, for which the cytotoxicity at 10 µM is -2.3%.

`CC(CCNC(=O)NCCc1ccncc1)c1ccccc1` (stereo unspecified): the cytotoxicity at 10 µM is -5.82%.

As for `CC(=O)Nc1ccc(C(=O)N(C)Cc2ccc(F)cc2F)s1`, the cytotoxicity at 10 µM came out at 6.43%.

For `Cc1nnc(CSCc2ccc(OCC(F)(F)F)nc2)o1`, the cytotoxicity at 10 µM is 2.49%.

As to `Clc1ccc(CNc2cnn(CCN3CCOCC3)c2)cc1Cl`, the cytotoxicity at 10 µM turned out to be 3.2%.

For `CC(=O)c1ccc(-n2c(C)cn(CCS(C)(=O)=O)c2=O)cc1`, the cytotoxicity at 10 µM is 11.5%.

As to `O=C(Cn1cc(-n2cccc2)cn1)NCC1CCC1`, the cytotoxicity at 10 µM stood at 14.7%.

On to `O=C(CCN1CCCCC1c1cc2ccccc2[nH]1)N1CCOCC1` (stereo unspecified), for which the cytotoxicity at 10 µM amounted to 7.82%.

On to `COCCNC(=O)[C@H]1CN(c2ncccn2)C[C@H]2OCC[C@@H]12`, for which the cytotoxicity at 10 µM is -80.7%.

Take `COCCC(=O)N1CCN(CC2CC2)c2ncccc2C1`: the cytotoxicity at 10 µM was -96.7%.

Regarding `O=C1CC2(CCN(Cc3ccsc3)C2)CN1c1ccc2c(c1)OCO2` (stereo unspecified), the cytotoxicity at 10 µM was -75%.

Turning to `CC(=O)N1CCC2(CC1)CCN(C(=O)c1cccc(C(F)(F)F)c1)C2`, the cytotoxicity at 10 µM was -74.5%.

Regarding `CC(C)[C@@H](CO)Nc1cc(-c2cn[nH]c2)ncn1`, the cytotoxicity at 10 µM is -11.3%.

Regarding `CN1C[C@@H](N)C[C@H]1C(=O)N1CCC(CCCc2ccccc2)CC1`, the cytotoxicity at 10 µM is -8.29%.

For the compound `CN(Cc1csc(-c2cccs2)n1)Cc1cccnc1N`, the cytotoxicity at 10 µM is -1.06%.

As for `CCc1cnc(C)nc1NCCSc1nnc(C)n1CC`, the cytotoxicity at 10 µM was -4.19%.

As for `O=C(NCCN1CCCCC1=O)C1CCC(=O)N(C2CCCC2)C1` (stereo unspecified), the cytotoxicity at 10 µM was -10.8%.

For the compound `O=C(CCC(=O)N1CCNC(=O)C1c1cccc(F)c1)NC1CCCC1` (stereo unspecified), the cytotoxicity at 10 µM turned out to be 2.68%.

For `CCC(C(=O)NC1(C(N)=O)CCCC1)n1cccn1` (stereo unspecified), the cytotoxicity at 10 µM is -9.13%.

For the compound `Cc1nc(CCNC(=O)C(N)c2c(C)n[nH]c2C)sc1C` (stereo unspecified), the cytotoxicity at 10 µM is 2.08%.

As to `CCN(Cc1ccncc1)C1CCCN(C/C=C/c2ccc(F)cc2)C1` (stereo unspecified), the cytotoxicity at 10 µM was 6.61%.

Consider `CCC1CN(C(=O)c2csc3nc(-c4ccc(Cl)cc4)cn23)CCN1` (stereo unspecified), for which the cytotoxicity at 10 µM turned out to be 1.6%.

Turning to `CN(C)c1nc2c(c(N(C)C)n1)CCN(C(=O)CN1CCC(O)CC1)C2`, the cytotoxicity at 10 µM was found to be 5.31%.

In the case of `Cc1n[nH]c(CN2CCN(CC3CC3)[C@@H]3CS(=O)(=O)C[C@@H]32)n1`, the cytotoxicity at 10 µM was -15.8%.

Regarding `CSCCC1c2nc[nH]c2CCN1Cc1cncn1C` (stereo unspecified), the cytotoxicity at 10 µM turned out to be 13.3%.

As for `CCn1c(CC2CCN(C(=O)C3CCOC3)CC2)nn(C)c1=O` (stereo unspecified), the cytotoxicity at 10 µM was -18%.

Consider `CC(CCc1ccc(O)cc1)NC1CCN(S(C)(=O)=O)CC1` (stereo unspecified), for which the cytotoxicity at 10 µM was 1.46%.

As for `COCCc1noc(CN2C(=O)OC[C@@H]2C(C)C)n1`, the cytotoxicity at 10 µM was -8.93%.

For the compound `CCN(C)CC(=O)N1CCCC(c2nnc(CN3CCOCC3)n2C)C1` (stereo unspecified), the cytotoxicity at 10 µM was -8.28%.

`Cc1nc(C)n(C2CCCN(C(=O)c3cccc4cn[nH]c34)C2)n1` (stereo unspecified): the cytotoxicity at 10 µM is -8.86%.

`CCNC(=O)CCc1c(C)nc2cc(O)nn2c1C`: the cytotoxicity at 10 µM was -12.6%.

Take `Cc1cccc(N2CCN(CCNC(=O)C(C)n3cncn3)CC2)c1` (stereo unspecified): the cytotoxicity at 10 µM is -1.91%.

Turning to `CC(C)(C#N)C(=O)N1CCCC(c2cc(C(F)(F)F)[nH]n2)C1` (stereo unspecified), the cytotoxicity at 10 µM is -5.67%.

Turning to `CN1CCOC(CN(C(=O)CC2CCCC2)c2nccs2)C1` (stereo unspecified), the cytotoxicity at 10 µM is -3.78%.

As to `CCCC1CCCN(Cc2csc(-c3cnn(C)c3)n2)CC1` (stereo unspecified), the cytotoxicity at 10 µM was -1.47%.

Regarding `COC(=O)c1cccn1C1CCN(Cc2ccccc2)CC1`, the cytotoxicity at 10 µM was -12%.

Take `Cc1cc(C(=O)N2CCc3nc(N4CCOCC4)nc(C)c3C2)c(C)o1`: the cytotoxicity at 10 µM was -110%.

`CC(=O)N1[C@H](Cn2cncn2)C[C@@H]2CN(Cc3ccncc3)CC[C@@H]21`: the cytotoxicity at 10 µM came to 2.24%.

For `Cc1cnc(N2C[C@H]3CCCC(N(C)Cc4ccccn4)[C@H]3C2)nc1` (stereo partly specified), the cytotoxicity at 10 µM was -104%.

`CC(C)NCC1OCCc2cn(C)nc21` (stereo unspecified): the cytotoxicity at 10 µM was 9.91%.

As to `COc1ccccc1CNC(Cc1cccs1)c1nc(C)c(C)s1` (stereo unspecified), the cytotoxicity at 10 µM is 3.89%.

On to `COC[C@@]12CCO[C@@H]1CCN(Cc1ccc(C)s1)C2`, for which the cytotoxicity at 10 µM was -91.9%.

For `c1cc(CO[C@@H]2CC[C@H]3[C@H]2OCCN3Cc2ccoc2)ccn1`, the cytotoxicity at 10 µM was found to be 10.8%.

Regarding `c1ccc(CN2CCOC3CNCC[C@H]32)cc1` (stereo partly specified), the cytotoxicity at 10 µM was 6.31%.
